From ChEMBL document CHEMBL1140564, “Macrocyclic ureas as potent and selective Chk1 inhibitors: an improved synthesis, kinome profiling, structure-activity relationships, and preliminary pharmacokinetics” (Bioorg Med Chem Lett, 2007)
Calls of active or inactive are those of the source. The rule behind the calls is not given here.

Experiments:
[1] = Cell cycle arrest in H1299 cells by accumulation at G2/M phase by FACS assay; format: functional, cell-based; conditions: Homo sapiens, NCI-H1299
NCI-H1299 = assay: Inhibition of doxorubicin-induced cell cycle arrest in H1299 cells at G2/M phase by FACS assay; format: functional, cell-based; conditions: Homo sapiens
Outline: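 H1299 cells treated with 500 nM doxorubicin to induce G2/M arrest, with or without inhibitor at various concentrations, up to 10 μM. Cells stained with propidium iodide and DNA content analysed by FACS. EC50 for abrogation of the Dox-induced G2/M checkpoint.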

HeLa = assay: Cytotoxicity against HeLa cells by MTS assay; format: functional, cell-based; conditions: Homo sapiens
[2] = AUC in mouse plasma at 10 mg/kg; format: ADME, organism-based; set-up: dose 10 mg/kg
Outline: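 CD-1 mice received a single intraperitoneal dose of 10 mg/kg. Plasma drug levels were followed over time, and exposure was expressed as AUC in µmol h/L.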

[3] = target: T1, Serine/threonine-protein kinase Chk1 (Homo sapiens, UniProt O14757); assay: Inhibition of Chk1
T1 sequence (O14757 whole entry): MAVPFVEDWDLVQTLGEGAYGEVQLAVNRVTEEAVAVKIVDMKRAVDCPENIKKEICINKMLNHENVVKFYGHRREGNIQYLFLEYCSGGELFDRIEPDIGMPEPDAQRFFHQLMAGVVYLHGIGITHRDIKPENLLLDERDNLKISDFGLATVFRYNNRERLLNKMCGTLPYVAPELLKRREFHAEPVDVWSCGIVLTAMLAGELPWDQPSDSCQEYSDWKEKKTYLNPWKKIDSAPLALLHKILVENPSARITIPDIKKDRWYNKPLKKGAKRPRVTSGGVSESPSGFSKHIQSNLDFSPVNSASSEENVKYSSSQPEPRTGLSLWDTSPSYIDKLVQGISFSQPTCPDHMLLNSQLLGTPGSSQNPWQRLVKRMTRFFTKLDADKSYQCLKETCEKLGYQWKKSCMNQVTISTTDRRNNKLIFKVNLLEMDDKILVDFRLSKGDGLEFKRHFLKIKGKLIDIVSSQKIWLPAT

[4] = Inhibition of JNK2a2; set-up: species or system Homo sapiens
[5] = target: NUAK family SNF1-like kinase 1 (Homo sapiens, UniProt O60285); assay: Inhibition of ARK5
[6] = target: Serine/threonine-protein kinase WNK2 (Homo sapiens, UniProt Q9Y3S1); assay: Inhibition of WNK2
[7] = target: Cyclin-dependent kinase 6 (Homo sapiens, UniProt Q00534); assay: Inhibition of CDK6
[8] = Inhibition of AUR2; set-up: species or system Homo sapiens
[9] = target: 5'-AMP-activated protein kinase subunit beta-1 (Homo sapiens, UniProt Q9Y478); assay: Inhibition of AMPK
[10] = target: Serine/threonine-protein kinase Sgk1 (Homo sapiens, UniProt O00141); assay: Inhibition of SGK
SRSF protein kinase 3 = SRSF protein kinase 3 (Homo sapiens, UniProt Q9UPE1); assay: Inhibition of MSSK1
[11] = Inhibition of AUR1; set-up: species or system Homo sapiens
[12] = target: Serine/threonine-protein kinase Nek3 (Homo sapiens, UniProt P51956); assay: Inhibition of NEK3
[13] = Inhibition of PKG1B; set-up: species or system Homo sapiens
[14] = Inhibition of JNK1a1; set-up: species or system Homo sapiens
[15] = Inhibition of CMET; set-up: species or system Homo sapiens
[16] = target: Muscle, skeletal receptor tyrosine-protein kinase (Homo sapiens, UniProt O15146); assay: Inhibition of MUSK
[17] = Inhibition of PKA; set-up: species or system Homo sapiens
[18] = target: Serine/threonine-protein kinase DCLK2 (Homo sapiens, UniProt Q8N568); assay: Inhibition of DCAMKL2
[19] = target: Calcium/calmodulin-dependent protein kinase type IV (Homo sapiens, UniProt Q16566); assay: Inhibition of CAMK4
[20] = target: Ribosomal protein S6 kinase alpha-4 (Homo sapiens, UniProt O75676); assay: Inhibition of MSK2
[21] = target: Serine/threonine-protein kinase 33 (Homo sapiens, UniProt Q9BYT3); assay: Inhibition of STK33
TAK1/TAB1 = TAK1/TAB1 (Homo sapiens, UniProt O43318); assay: Inhibition of TAK1-TAB1
[22] = Inhibition of PKG1A; set-up: species or system Homo sapiens
[23] = Inhibition of PHK lambda 2; set-up: species or system Homo sapiens
[24] = target: Serine/threonine-protein kinase 31 (Homo sapiens, UniProt Q9BXU1); assay: Inhibition of STK31
[25] = target: Serine/threonine-protein kinase TBK1 (Homo sapiens, UniProt Q9UHD2); assay: Inhibition of TBK1
[26] = target: Serine/threonine-protein kinase Nek11 (Homo sapiens, UniProt Q8NG66); assay: Inhibition of NEK11
[27] = target: Cyclin-dependent kinase 9 (Homo sapiens, UniProt P50750); assay: Inhibition of CDK9
[28] = target: Cyclin-dependent kinase 7 (Homo sapiens, UniProt P50613); assay: Inhibition of CDK7
[29] = target: Mitogen-activated protein kinase kinase kinase 9 (Homo sapiens, UniProt P80192); assay: Inhibition of MLK1
Sequence of Mitogen-activated protein kinase kinase kinase 9 (P80192 whole entry): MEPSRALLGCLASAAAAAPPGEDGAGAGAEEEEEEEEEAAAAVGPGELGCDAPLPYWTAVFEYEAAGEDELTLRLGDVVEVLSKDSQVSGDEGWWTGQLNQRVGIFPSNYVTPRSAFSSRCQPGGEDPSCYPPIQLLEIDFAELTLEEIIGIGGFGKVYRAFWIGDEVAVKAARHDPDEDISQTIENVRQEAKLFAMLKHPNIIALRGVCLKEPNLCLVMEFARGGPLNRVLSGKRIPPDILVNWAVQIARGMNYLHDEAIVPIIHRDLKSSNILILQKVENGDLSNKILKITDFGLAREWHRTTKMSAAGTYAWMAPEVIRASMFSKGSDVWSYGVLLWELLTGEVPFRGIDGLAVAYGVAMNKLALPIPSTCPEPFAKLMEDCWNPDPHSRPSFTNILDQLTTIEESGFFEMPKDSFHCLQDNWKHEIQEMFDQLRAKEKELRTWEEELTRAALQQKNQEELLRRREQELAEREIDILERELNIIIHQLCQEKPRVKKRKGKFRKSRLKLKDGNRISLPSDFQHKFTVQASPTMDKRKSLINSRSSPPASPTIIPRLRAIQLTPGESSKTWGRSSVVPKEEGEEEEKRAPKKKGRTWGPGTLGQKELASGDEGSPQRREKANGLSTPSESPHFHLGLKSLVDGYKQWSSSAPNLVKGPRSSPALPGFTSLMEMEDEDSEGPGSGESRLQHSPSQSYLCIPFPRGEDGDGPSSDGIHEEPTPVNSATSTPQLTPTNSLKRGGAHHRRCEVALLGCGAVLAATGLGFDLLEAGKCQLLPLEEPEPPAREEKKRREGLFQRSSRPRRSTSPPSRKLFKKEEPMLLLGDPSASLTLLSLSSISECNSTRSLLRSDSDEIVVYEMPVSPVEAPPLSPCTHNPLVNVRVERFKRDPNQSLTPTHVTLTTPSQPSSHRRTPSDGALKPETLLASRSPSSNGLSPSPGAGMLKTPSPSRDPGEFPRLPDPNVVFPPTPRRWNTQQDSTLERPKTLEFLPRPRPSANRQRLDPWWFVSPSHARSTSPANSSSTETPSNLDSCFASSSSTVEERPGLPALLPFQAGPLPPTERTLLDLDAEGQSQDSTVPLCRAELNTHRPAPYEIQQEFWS

Sequence of Serine/threonine-protein kinase 33 (Q9BYT3 whole entry): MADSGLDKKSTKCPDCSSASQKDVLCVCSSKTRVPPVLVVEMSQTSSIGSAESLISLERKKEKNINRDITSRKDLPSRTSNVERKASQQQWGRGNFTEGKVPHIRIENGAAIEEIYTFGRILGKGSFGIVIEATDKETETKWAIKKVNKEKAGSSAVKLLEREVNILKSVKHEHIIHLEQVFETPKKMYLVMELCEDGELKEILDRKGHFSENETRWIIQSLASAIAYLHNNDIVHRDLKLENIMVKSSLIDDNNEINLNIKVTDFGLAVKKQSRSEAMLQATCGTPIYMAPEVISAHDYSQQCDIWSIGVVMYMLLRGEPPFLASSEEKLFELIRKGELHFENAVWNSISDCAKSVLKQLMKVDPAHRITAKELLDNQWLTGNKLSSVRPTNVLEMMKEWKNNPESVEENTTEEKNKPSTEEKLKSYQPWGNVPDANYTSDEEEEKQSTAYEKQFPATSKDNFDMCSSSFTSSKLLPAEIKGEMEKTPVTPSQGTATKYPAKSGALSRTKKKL
Sequence of TAK1/TAB1 (Q15750 whole entry): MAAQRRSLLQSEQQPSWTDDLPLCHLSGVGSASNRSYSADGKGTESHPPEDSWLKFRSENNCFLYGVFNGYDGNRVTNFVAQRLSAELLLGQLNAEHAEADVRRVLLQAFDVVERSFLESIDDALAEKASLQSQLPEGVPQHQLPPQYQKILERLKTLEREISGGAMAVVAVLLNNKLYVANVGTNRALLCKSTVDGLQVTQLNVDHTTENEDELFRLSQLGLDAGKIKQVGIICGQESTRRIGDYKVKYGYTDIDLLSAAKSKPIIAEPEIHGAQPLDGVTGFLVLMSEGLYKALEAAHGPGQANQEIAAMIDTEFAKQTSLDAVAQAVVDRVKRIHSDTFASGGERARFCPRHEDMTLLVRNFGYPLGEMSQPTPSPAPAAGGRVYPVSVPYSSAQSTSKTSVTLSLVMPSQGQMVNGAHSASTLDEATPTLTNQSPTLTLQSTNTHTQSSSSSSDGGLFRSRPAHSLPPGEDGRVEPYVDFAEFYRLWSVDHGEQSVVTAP
Sequence of TAK1/TAB1 (O43318 whole entry): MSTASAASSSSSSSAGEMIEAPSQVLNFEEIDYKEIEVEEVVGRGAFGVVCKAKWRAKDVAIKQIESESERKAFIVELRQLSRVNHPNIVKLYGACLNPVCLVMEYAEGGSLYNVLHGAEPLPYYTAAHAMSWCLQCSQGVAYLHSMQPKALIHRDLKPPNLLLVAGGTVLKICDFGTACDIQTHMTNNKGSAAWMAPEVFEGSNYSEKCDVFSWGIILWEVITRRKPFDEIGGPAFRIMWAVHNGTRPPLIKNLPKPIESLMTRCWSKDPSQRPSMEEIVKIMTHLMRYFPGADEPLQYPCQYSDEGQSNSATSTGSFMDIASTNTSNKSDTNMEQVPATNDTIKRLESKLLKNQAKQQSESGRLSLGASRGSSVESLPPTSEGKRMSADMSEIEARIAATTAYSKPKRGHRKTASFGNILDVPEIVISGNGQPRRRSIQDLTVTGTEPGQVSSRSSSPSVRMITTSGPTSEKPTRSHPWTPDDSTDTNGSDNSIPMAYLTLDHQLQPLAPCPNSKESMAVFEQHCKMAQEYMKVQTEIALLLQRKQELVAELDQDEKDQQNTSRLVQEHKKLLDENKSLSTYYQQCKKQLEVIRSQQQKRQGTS
Sequence of 5'-AMP-activated protein kinase subunit beta-1 (Q9Y478 whole entry): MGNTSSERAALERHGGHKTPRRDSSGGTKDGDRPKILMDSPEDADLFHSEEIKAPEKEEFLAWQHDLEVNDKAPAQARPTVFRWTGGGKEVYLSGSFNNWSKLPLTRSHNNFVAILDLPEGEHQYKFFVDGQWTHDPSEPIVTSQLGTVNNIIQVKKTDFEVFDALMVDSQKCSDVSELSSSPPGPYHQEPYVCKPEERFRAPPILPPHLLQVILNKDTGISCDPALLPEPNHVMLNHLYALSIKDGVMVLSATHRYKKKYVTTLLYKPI
Sequence of Cyclin-dependent kinase 6 (Q00534 whole entry): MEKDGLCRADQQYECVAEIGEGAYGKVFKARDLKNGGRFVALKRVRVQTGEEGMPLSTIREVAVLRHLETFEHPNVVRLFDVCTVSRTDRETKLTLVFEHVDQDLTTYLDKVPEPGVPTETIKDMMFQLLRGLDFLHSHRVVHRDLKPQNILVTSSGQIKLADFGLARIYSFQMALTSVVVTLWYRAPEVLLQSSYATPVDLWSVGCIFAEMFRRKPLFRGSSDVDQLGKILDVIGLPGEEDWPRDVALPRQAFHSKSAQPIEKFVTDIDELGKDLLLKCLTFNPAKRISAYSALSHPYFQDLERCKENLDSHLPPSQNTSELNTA
Sequence of Serine/threonine-protein kinase DCLK2 (Q8N568 whole entry): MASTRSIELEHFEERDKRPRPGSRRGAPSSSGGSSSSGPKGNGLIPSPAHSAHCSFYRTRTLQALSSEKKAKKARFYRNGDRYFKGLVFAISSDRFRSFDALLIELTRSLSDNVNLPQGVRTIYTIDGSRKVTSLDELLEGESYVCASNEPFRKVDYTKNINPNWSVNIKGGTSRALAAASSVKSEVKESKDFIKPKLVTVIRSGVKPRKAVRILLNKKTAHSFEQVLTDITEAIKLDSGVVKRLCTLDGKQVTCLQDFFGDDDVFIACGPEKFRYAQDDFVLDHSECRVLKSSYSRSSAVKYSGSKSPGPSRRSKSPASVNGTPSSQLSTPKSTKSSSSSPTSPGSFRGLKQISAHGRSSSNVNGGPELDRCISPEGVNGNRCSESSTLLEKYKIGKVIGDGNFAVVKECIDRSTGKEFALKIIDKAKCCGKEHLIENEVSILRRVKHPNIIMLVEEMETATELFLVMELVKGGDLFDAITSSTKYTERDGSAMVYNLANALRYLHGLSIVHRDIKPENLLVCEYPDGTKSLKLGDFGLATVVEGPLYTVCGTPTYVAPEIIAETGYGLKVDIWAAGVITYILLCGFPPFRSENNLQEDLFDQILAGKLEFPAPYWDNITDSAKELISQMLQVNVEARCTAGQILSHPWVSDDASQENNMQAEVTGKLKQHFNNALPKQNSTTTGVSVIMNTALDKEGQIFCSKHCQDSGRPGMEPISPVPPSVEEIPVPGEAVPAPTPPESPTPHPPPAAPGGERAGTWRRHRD
Sequence of NUAK family SNF1-like kinase 1 (O60285 whole entry): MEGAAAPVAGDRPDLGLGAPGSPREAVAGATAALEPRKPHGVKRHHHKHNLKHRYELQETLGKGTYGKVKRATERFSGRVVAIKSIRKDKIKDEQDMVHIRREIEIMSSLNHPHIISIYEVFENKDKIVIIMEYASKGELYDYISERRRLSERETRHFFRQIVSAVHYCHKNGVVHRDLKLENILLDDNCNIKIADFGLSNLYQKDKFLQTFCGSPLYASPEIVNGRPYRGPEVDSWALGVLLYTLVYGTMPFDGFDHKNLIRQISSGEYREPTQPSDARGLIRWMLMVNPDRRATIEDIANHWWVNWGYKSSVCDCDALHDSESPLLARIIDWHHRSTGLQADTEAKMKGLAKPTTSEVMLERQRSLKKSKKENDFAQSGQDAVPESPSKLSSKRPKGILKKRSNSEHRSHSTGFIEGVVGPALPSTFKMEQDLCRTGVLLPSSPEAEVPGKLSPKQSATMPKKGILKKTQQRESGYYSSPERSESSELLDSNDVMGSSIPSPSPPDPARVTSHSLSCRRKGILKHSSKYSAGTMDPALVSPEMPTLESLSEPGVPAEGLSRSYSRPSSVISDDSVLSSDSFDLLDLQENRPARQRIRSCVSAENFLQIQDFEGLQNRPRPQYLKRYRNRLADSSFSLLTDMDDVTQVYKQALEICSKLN

With `N#Cc1ncc2nc1OCCCCOc1ccc(Cl)cc1NC(=O)N2` the EC50 [1] was over 10 µM, the EC50 (NCI-H1299) was 1.3 µM and the EC50 (HeLa) was 57.6 µM. The AUC [2] was 3.8 µM·h.
With `CNc1cc2c(cc1Cl)NC(=O)Nc1cnc(C#N)c(n1)OC/C=C\CO2` the EC50 [1] was over 10 µM, the EC50 (NCI-H1299) was over 10 µM and the EC50 (HeLa) was over 59.3 µM. It also gave an IC50 [3] of 0.002 µM.
`N#Cc1ncc2nc1OCCCCOc1cc(OCCO)c(Cl)cc1NC(=O)N2` showed an EC50 [1] of over 10 µM, an EC50 (NCI-H1299) of 3.2 µM and an EC50 (HeLa) of over 59.3 µM. It also gave an IC50 [3] of 0.008 µM.
Work on `CN(C)c1cc2c(cc1Cl)NC(=O)Nc1cnc(C#N)c(n1)OC/C=C\CO2` yielded an EC50 [1] of over 10 µM, an EC50 (NCI-H1299) of 1.7 µM and an EC50 (HeLa) of 18.7 µM. It also gave an IC50 [3] of 0.002 µM.
Compound `N#Cc1ncc2nc1OCCCCOc1cc(OC(=O)N3CCC(N4CCCCC4)CC3)c(Cl)cc1NC(=O)N2` has an EC50 [1] of over 10 µM, an EC50 (NCI-H1299) of over 10 µM and an EC50 (HeLa) of 2.8 µM. For the same compound, the IC50 [3] was 0.001 µM.
For `CCNc1cc2c(cc1Cl)NC(=O)Nc1cnc(C#N)c(n1)OCCCCO2`, the Activity [1] was “inactive”, the Activity (NCI-H1299) was “inactive” and the EC50 (HeLa) was over 59.3 µM. It also gave an IC50 [3] of 0.003 µM.
With `N#Cc1ncc2nc1OC/C=C\COc1cc(NC(=O)OCCN3CCOCC3)c(Cl)cc1NC(=O)N2` the EC50 [1] was over 10 µM, the EC50 (NCI-H1299) was over 10 µM and the EC50 (HeLa) was over 59.3 µM. It also gave an IC50 [3] of 0.003 µM.
With `N#Cc1ncc2nc1OC/C=C\COc1cc(O)c(Cl)cc1NC(=O)N2` the EC50 [1] was over 10 µM, the EC50 (NCI-H1299) was 0.7 µM and the EC50 (HeLa) was 45.7 µM. It also gave an IC50 [3] of 0.0003 µM.
`N#Cc1ncc2nc1OCCCCOc1cc(N)c(Cl)cc1NC(=O)N2` showed an EC50 [1] of 2.6 µM, an EC50 (NCI-H1299) of under 0.03 µM and an EC50 (HeLa) of 3.4 µM. For the same compound, the IC50 [3] was 0.001 µM.
`N#Cc1ncc2nc1OC/C=C\COc1cc(N)c(Cl)cc1NC(=O)N2` gave an EC50 [1] of over 10 µM, an EC50 (NCI-H1299) of under 0.03 µM and an EC50 (HeLa) of over 59.3 µM. For the same compound, the IC50 [3] was 0.0003 µM.
In the case of `N#Cc1ncc2nc1OCCCCOc1cc(P(=O)(O)O)c(Cl)cc1NC(=O)N2`, the Activity [1] is reported as “inactive”, the Activity (NCI-H1299) is reported as “inactive” and the EC50 (HeLa) is reported as 17.4 µM. The IC50 [3] was 0.008 µM.
With `N#Cc1ncc2nc1OCCCCOc1cc(NC(=O)c3ccnc(Cl)c3)c(Cl)cc1NC(=O)N2` the Activity [1] was “inactive”, the Activity (NCI-H1299) was “inactive” and the EC50 (HeLa) was over 59.3 µM. The IC50 [3] was 0.004 µM.
Work on `N#Cc1ncc2nc1OC/C=C\COc1cc(NCCO)c(Cl)cc1NC(=O)N2` yielded an EC50 [1] of over 10 µM, an EC50 (NCI-H1299) of 1.3 µM and an EC50 (HeLa) of over 59.3 µM. The IC50 [3] was 0.002 µM.
Work on `N#Cc1ncc2nc1OC/C=C\COc1cc(OC(=O)N3CCC(N4CCCCC4)CC3)c(Cl)cc1NC(=O)N2` yielded an EC50 [1] of over 10 µM, an EC50 (NCI-H1299) of over 10 µM and an EC50 (HeLa) of 1.2 µM. The IC50 [3] was 0.001 µM.
Compound `N#Cc1ncc2nc1OC/C=C\COc1cc(NC(=O)c3ccnc(Cl)c3)c(Cl)cc1NC(=O)N2` has an EC50 [1] of over 10 µM, an EC50 (NCI-H1299) of over 10 µM and an EC50 (HeLa) of 5.4 µM. The IC50 [3] was 0.006 µM.
For `N#Cc1ncc2nc1OC/C=C\COc1cc(OCCCN3CCOCC3)c(Cl)cc1NC(=O)N2`, the EC50 [1] was over 10 µM, the EC50 (NCI-H1299) was over 10 µM and the EC50 (HeLa) was 1.9 µM. The IC50 [3] was 0.0003 µM.
In the case of `N#Cc1ncc2nc1OCCCCOc1cc(NC(=O)c3ccncc3)c(Cl)cc1NC(=O)N2`, the Activity [1] is reported as “inactive”, the Activity (NCI-H1299) is reported as “inactive” and the EC50 (HeLa) is reported as 24.3 µM. The IC50 [3] was 0.004 µM.
For `N#Cc1ncc2nc1OCCCCOc1cc(NCc3cncs3)c(Cl)cc1NC(=O)N2`, the Ki [4] was over 4.12 µM, the Ki [5] was over 1.5 µM and the Ki [6] was over 1.52 µM. The Activity [1] was “inactive”, the Ki [7] was over 1.55 µM and the Ki [8] was 1.91 µM. For the same compound, the Ki [9] was 1.54 µM, the Activity (NCI-H1299) was “inactive” and the EC50 (HeLa) was 59.3 µM. It also gave a Ki [10] of 8.18 µM, a Ki (SRSF protein kinase 3) of over 1.74 µM and a Ki [11] of 2.02 µM. For the same compound, the Ki [12] was over 1.67 µM, the Ki [13] was over 1.68 µM and the Ki [14] was over 3.06 µM. It also gave a Ki [15] of over 2.86 µM, a Ki [16] of over 1.65 µM and a Ki [17] of over 7.5 µM. It also gave a Ki [18] of over 9.57 µM, a Ki [19] of over 8.57 µM and a Ki [20] of 0.949 µM. It also gave a Ki [21] of over 1.64 µM, a Ki (TAK1/TAB1) of over 1.61 µM and a Ki [22] of over 1.78 µM. It also gave a Ki [23] of over 4.9 µM, a Ki [24] of over 1.44 µM and a Ki [25] of over 1.53 µM. For the same compound, the Ki [26] was over 1.55 µM, the Ki [27] was over 1.64 µM and the Ki [28] was over 1.53 µM. It also gave a Ki [29] of over 1.67 µM.
